Results taken from ChEMBL document CHEMBL2380235, “Discovery of N-{4-[(3-hydroxyphenyl)-3-methylpiperazin-1-yl]methyl-2-methylpropyl}-4-phenoxybenzamide analogues as selective kappa opioid receptor antagonists” (J Med Chem, 2013).
The source made the active and inactive calls. No cut-off for these calls is given here.

Assays:
[1] = target: Delta-type opioid receptor (Homo sapiens) (UniProt P41143); test: Antagonist activity at human delta opioid receptor expressed in CHO cells assessed as inhibition of DPDPE-stimulated [35S]GTPgammaS binding; assay type: functional, cell-based
Chain of Delta-type opioid receptor (Homo sapiens) (P41143 whole entry): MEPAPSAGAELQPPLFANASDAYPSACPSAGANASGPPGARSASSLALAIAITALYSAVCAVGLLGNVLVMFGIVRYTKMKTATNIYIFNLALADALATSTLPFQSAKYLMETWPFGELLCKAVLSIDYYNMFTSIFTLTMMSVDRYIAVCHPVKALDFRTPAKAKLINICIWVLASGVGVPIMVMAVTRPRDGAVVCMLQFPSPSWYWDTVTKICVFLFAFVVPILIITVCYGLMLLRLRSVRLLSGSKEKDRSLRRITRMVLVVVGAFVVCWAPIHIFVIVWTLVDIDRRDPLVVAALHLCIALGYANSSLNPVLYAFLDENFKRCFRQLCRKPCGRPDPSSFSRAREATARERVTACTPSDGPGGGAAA
Outline: (§1)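 Agonist concentration-response curves (eight concentrations, duplicate) were run with or without a single test-compound concentration. Ke = [L]/(DR−1), where [L] is the test-compound concentration and DR is the ratio of agonist EC50 with versus without compound. At least two test-compound concentrations were used, chosen to shift agonist EC50 rightward at least four-fold while keeping a clear upper asymptote.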

Homo sapiens [2] = species on record: Homo sapiens; test: Selectivity ratio of Ke for human delta opioid receptor to Ke for human kappa opioid receptor
[3] = target: Kappa-type opioid receptor (Homo sapiens) (UniProt P41145); test: Antagonist activity at human kappa opioid receptor expressed in CHO cells assessed as inhibition of U69,593-stimulated [35S]GTPgammaS binding; assay type: functional, cell-based; outline: as §1
Chain of Kappa-type opioid receptor (Homo sapiens) (P41145 whole entry): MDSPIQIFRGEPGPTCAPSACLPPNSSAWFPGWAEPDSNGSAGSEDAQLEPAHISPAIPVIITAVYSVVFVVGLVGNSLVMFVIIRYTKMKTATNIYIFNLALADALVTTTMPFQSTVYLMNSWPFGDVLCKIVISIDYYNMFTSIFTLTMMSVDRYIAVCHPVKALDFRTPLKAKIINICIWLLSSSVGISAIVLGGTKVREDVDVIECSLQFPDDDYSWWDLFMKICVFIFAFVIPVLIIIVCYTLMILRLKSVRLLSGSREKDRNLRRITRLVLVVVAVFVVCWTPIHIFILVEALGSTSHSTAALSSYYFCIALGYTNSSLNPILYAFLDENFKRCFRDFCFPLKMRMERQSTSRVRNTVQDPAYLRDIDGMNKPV

Homo sapiens [4] = species on record: Homo sapiens; test: Selectivity ratio of Ke for human mu opioid receptor to Ke for human kappa opioid receptor
[5] = target: Mu-type opioid receptor (Homo sapiens) (UniProt P35372); details: CHO
Chain of Mu-type opioid receptor (Homo sapiens) (P35372 whole entry): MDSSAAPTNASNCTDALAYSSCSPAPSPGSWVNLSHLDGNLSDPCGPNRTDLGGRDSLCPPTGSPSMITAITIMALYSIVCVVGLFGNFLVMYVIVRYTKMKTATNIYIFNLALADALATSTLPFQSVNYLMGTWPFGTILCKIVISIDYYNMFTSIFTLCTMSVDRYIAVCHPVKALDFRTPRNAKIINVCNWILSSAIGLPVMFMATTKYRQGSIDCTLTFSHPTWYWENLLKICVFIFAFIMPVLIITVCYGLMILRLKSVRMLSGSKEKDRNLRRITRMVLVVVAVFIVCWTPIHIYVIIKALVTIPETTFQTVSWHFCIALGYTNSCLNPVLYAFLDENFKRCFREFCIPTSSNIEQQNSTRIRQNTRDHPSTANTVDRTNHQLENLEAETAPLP

[6] = target: Delta-type opioid receptor (Homo sapiens) (UniProt P41143); test: Intrinsic activity at human delta opioid receptor expressed in CHO cells at 10 uM by [35S]GTPgammaS binding assay; assay type: functional, cell-based
[7] = target: Kappa-type opioid receptor (Homo sapiens) (UniProt P41145); test: Intrinsic activity at human kappa opioid receptor expressed in CHO cells at 10 uM by [35S]GTPgammaS binding assay; assay type: functional, cell-based

CC(C)[C@@H](CN1CCN(c2cccc(O)c2)[C@@H](C)C1)NC(=O)c1ccc(Oc2cccc(Cl)c2)cc1
Ke [1]: 8.3 nM | Ratio Ke (Homo sapiens [2]): 20 | Ke [3]: 0.42 nM | Ratio Ke (Homo sapiens [4]): 43 | Ke [5]: 18 nM | Activity [6]: inactive | Activity [7]: inactive

COc1cc(C(=O)N[C@H](CN2CCN(c3cccc(O)c3)[C@@H](C)C2)C(C)C)ccc1Oc1cccc(C)c1
Ke [1]: 93 nM | Ratio Ke (Homo sapiens [2]): 372 | Ke [3]: 0.25 nM | Ratio Ke (Homo sapiens [4]): 140 | Ke [5]: 35.1 nM | Activity [6]: inactive | Activity [7]: inactive

COc1cc(Oc2cccc(C)c2)ccc1C(=O)N[C@H](CN1CCN(c2cccc(O)c2)[C@@H](C)C1)C(C)C
Ke [1]: 63 nM | Ratio Ke (Homo sapiens [2]): 48 | Ke [3]: 1.3 nM | Ratio Ke (Homo sapiens [4]): 38 | Ke [5]: 49 nM | Activity [6]: inactive | Activity [7]: inactive

CC(C)[C@@H](CN1CCN(c2cccc(O)c2)[C@@H](C)C1)NC(=O)c1ccc(Oc2cccc(C(F)(F)F)c2)cc1
Ke [1]: 54 nM | Ratio Ke (Homo sapiens [2]): 45 | Ke [3]: 1.2 nM | Ratio Ke (Homo sapiens [4]): 18 | Ke [5]: 21 nM | Activity [6]: inactive | Activity [7]: inactive

CC(C)[C@@H](CN1CCN(c2cccc(O)c2)[C@H](C)C1)NC(=O)[C@H]1Cc2ccc(O)cc2CN1
Ke [1]: 1550 nM | Ke [5]: 49.4 nM | Activity [6]: inactive | Activity [7]: inactive

CC(C)[C@@H](CN1CCN(c2cccc(O)c2)[C@@H](C)C1)NC(=O)[C@H]1Cc2ccc(O)cc2CN1
Ke [1]: 1310 nM | Ke [5]: 74.2 nM | Activity [6]: inactive | Activity [7]: inactive

Cc1ccc(O)c(Oc2ccc(C(=O)N[C@H](CN3CCN(c4cccc(O)c4)[C@@H](C)C3)C(C)C)cc2Cl)c1
Ke [1]: 15 nM | Ratio Ke (Homo sapiens [2]): 5 | Ke [3]: 3 nM | Ratio Ke (Homo sapiens [4]): 3 | Ke [5]: 8.2 nM | Activity [6]: inactive | Activity [7]: inactive

CC(C)[C@@H](CN1CCN(c2cccc(O)c2)[C@@H](C)C1)NC(=O)c1ccc(Oc2ccccc2)nc1
Ke [1]: 1790 nM | Ratio Ke (Homo sapiens [2]): 1120 | Ke [3]: 1.6 nM | Ratio Ke (Homo sapiens [4]): 38 | Ke [5]: 60 nM | Activity [6]: inactive | Activity [7]: inactive

CC(C)[C@@H](CN1CCN(c2cccc(O)c2)[C@@H](C)C1)NC(=O)c1ccc(Oc2cccc(F)c2)cc1
Ke [1]: 173 nM | Ratio Ke (Homo sapiens [2]): 117 | Ke [3]: 1.48 nM | Ratio Ke (Homo sapiens [4]): 20 | Ke [5]: 30 nM | Activity [6]: inactive | Activity [7]: inactive

COc1ccccc1Oc1ccc(C(=O)N[C@H](CN2CCN(c3cccc(O)c3)[C@@H](C)C2)C(C)C)cc1
Ke [1]: 869 nM | Ratio Ke (Homo sapiens [2]): 155 | Ke [3]: 5.6 nM | Ratio Ke (Homo sapiens [4]): 23 | Ke [5]: 127 nM | Activity [6]: inactive | Activity [7]: inactive

CC(C)[C@@H](CN1CCN(c2cccc(O)c2)[C@@H](C)C1)NC(=O)c1ccc(Oc2cccc(Br)c2)cc1
Ke [1]: 42 nM | Ratio Ke (Homo sapiens [2]): 88 | Ke [3]: 0.48 nM | Ratio Ke (Homo sapiens [4]): 35 | Ke [5]: 17 nM | Activity [6]: inactive | Activity [7]: inactive

CC(C)[C@@H](CN1CCN(c2cccc(O)c2)[C@@H](C)C1)NC(=O)c1ccc(Oc2ccccc2)cn1
Ke [1]: 2020 nM | Ratio Ke (Homo sapiens [2]): 723 | Ke [3]: 2.8 nM | Ratio Ke (Homo sapiens [4]): 36 | Ke [5]: 101 nM | Activity [6]: inactive | Activity [7]: inactive

Cc1cccc(Oc2ccc(C(=O)N[C@H](CN3CCN(c4cccc(O)c4)[C@@H](C)C3)C(C)C)c(O)c2)c1
Ratio Ke (Homo sapiens [2]): 463 | Ke [3]: 1.9 nM | Ratio Ke (Homo sapiens [4]): 63 | Activity [6]: inactive | Activity [7]: inactive

Cc1cccc(Oc2ccc(C(=O)N[C@H](CN3CCN(c4cccc(O)c4)[C@@H](C)C3)C(C)C)cc2O)c1
Ke [1]: 81 nM | Ratio Ke (Homo sapiens [2]): 142 | Ke [3]: 0.57 nM | Ratio Ke (Homo sapiens [4]): 24 | Ke [5]: 13.7 nM | Activity [6]: inactive | Activity [7]: inactive

CC(C)[C@@H](CN1CCN(c2cccc(O)c2)[C@@H](C)C1)NC(=O)c1ccc(Oc2ccc(O)cc2)cc1
Ke [1]: 1700 nM | Ratio Ke (Homo sapiens [2]): 197 | Ke [3]: 8.6 nM | Ratio Ke (Homo sapiens [4]): 8 | Ke [5]: 71 nM | Activity [6]: inactive | Activity [7]: inactive

COc1cc(C(=O)N[C@H](CN2CCN(c3cccc(O)c3)[C@@H](C)C2)C(C)C)ccc1Oc1cc(C)ccc1O
Ratio Ke (Homo sapiens [2]): 19 | Ke [3]: 6.2 nM | Ratio Ke (Homo sapiens [4]): 1.6 | Activity [6]: inactive | Activity [7]: inactive

COc1ccc(C(=O)N[C@H](CN2CCN(c3cccc(O)c3)[C@@H](C)C2)C(C)C)cc1OC
Ke [3]: 81.7 nM | Ratio Ke (Homo sapiens [4]): 4 | Activity [6]: inactive

Cc1cccc(Oc2ccc(C(=O)N[C@H](CN3CCN(c4cccc(O)c4)[C@@H](C)C3)C(C)C)cc2)c1
Ke [1]: 131 nM | Ratio Ke (Homo sapiens [2]): 771 | Ke [3]: 0.17 nM | Ratio Ke (Homo sapiens [4]): 77 | Ke [5]: 13 nM | Activity [6]: inactive | Activity [7]: inactive

CC(C)[C@@H](CN1CCN(c2cccc(O)c2)[C@@H](C)C1)NC(=O)c1ccc(Oc2ccccc2O)c(Cl)c1
Ratio Ke (Homo sapiens [2]): 42 | Ke [3]: 5 nM | Ratio Ke (Homo sapiens [4]): 7 | Activity [6]: inactive | Activity [7]: inactive

Cc1ccc(O)c(Oc2ccc(C(=O)N[C@H](CN3CCN(c4cccc(O)c4)[C@@H](C)C3)C(C)C)cc2)c1
Activity [6]: inactive | Activity [7]: inactive

Cc1cccc(Oc2ccc(C(=O)N[C@H](CN3CCN(c4cccc(O)c4)[C@@H](C)C3)C(C)C)c(C)c2)c1
Ratio Ke (Homo sapiens [2]): 22 | Ke [3]: 0.65 nM | Ratio Ke (Homo sapiens [4]): 28 | Activity [6]: inactive | Activity [7]: inactive

COc1cc(C(=O)N[C@H](CN2CCN(c3cccc(O)c3)[C@@H](C)C2)C(C)C)ccc1Oc1ccccc1O
Ratio Ke (Homo sapiens [2]): 7 | Ke [3]: 16.3 nM | Ratio Ke (Homo sapiens [4]): 5 | Ke [5]: 74 nM | Activity [6]: inactive | Activity [7]: inactive

COc1cccc(Oc2ccc(C(=O)N[C@H](CN3CCN(c4cccc(O)c4)[C@@H](C)C3)C(C)C)cc2)c1
Ke [1]: 1500 nM | Ratio Ke (Homo sapiens [2]): 2380 | Ke [3]: 0.63 nM | Ratio Ke (Homo sapiens [4]): 52 | Ke [5]: 33 nM | Activity [6]: inactive | Activity [7]: inactive

CC(C)[C@@H](CN1CCN(c2cccc(O)c2)[C@@H](C)C1)NC(=O)c1ccc(Oc2ccccc2F)cc1
Ke [1]: 96 nM | Ratio Ke (Homo sapiens [2]): 126 | Ke [3]: 0.76 nM | Ratio Ke (Homo sapiens [4]): 28 | Ke [5]: 21.1 nM | Activity [6]: inactive | Activity [7]: inactive

Cc1cc(C)cc(Oc2ccc(C(=O)N[C@H](CN3CCN(c4cccc(O)c4)[C@@H](C)C3)C(C)C)cc2)c1
Ke [1]: 78 nM | Ratio Ke (Homo sapiens [2]): 80 | Ke [3]: 0.98 nM | Ratio Ke (Homo sapiens [4]): 26 | Ke [5]: 25 nM | Activity [6]: inactive | Activity [7]: inactive

COc1ccc(Oc2ccc(C(=O)N[C@H](CN3CCN(c4cccc(O)c4)[C@@H](C)C3)C(C)C)cc2)cc1
Ke [1]: 1380 nM | Ratio Ke (Homo sapiens [2]): 2300 | Ke [3]: 0.6 nM | Ratio Ke (Homo sapiens [4]): 28 | Ke [5]: 17 nM | Activity [6]: inactive | Activity [7]: inactive

CC(C)[C@@H](CN1CCN(c2cccc(O)c2)[C@@H](C)C1)NC(=O)c1ccc(Oc2ccccc2O)cc1
Ke [1]: 960 nM | Ratio Ke (Homo sapiens [2]): 906 | Ke [3]: 1.06 nM | Ratio Ke (Homo sapiens [4]): 146 | Ke [5]: 125 nM | Activity [6]: inactive | Activity [7]: inactive

Cc1cc(C(=O)N[C@H](CN2CCN(c3cccc(O)c3)[C@@H](C)C2)C(C)C)ccc1Oc1ccccc1
Ke [1]: 435 nM | Ratio Ke (Homo sapiens [2]): 691 | Ke [3]: 0.63 nM | Ratio Ke (Homo sapiens [4]): 24 | Ke [5]: 15 nM | Activity [6]: inactive | Activity [7]: inactive

Cc1cccc(Oc2ccc(C(=O)N[C@H](CN3CCN(c4cccc(O)c4)[C@@H](C)C3)C(C)C)cc2C)c1
Ke [1]: 21 nM | Ratio Ke (Homo sapiens [2]): 131 | Ke [3]: 0.16 nM | Ratio Ke (Homo sapiens [4]): 89 | Ke [5]: 14.4 nM | Activity [6]: inactive | Activity [7]: inactive

CC(C)[C@@H](CN1CCN(c2cccc(O)c2)[C@@H](C)C1)NC(=O)c1ccc(Oc2cccc(O)c2)cc1
Ke [1]: 625 nM | Ratio Ke (Homo sapiens [2]): 338 | Ke [3]: 1.85 nM | Ratio Ke (Homo sapiens [4]): 37 | Ke [5]: 69 nM | Activity [6]: inactive | Activity [7]: inactive

Cc1cccc(Oc2ccc(C(=O)N[C@H](CN3CCN(c4cccc(O)c4)[C@@H](C)C3)C(C)C)cc2Cl)c1
Ke [1]: 1100 nM | Ratio Ke (Homo sapiens [2]): 3790 | Ke [3]: 0.29 nM | Ratio Ke (Homo sapiens [4]): 148 | Ke [5]: 43 nM | Activity [6]: inactive | Activity [7]: inactive

Cc1ccc(Oc2ccc(C(=O)N[C@H](CN3CCN(c4cccc(O)c4)[C@@H](C)C3)C(C)C)cc2)cc1
Ke [1]: 188 nM | Ratio Ke (Homo sapiens [2]): 272 | Ke [3]: 0.69 nM | Ratio Ke (Homo sapiens [4]): 29 | Ke [5]: 20 nM | Activity [6]: inactive | Activity [7]: inactive

Cc1cccc(Oc2ccc(C(=O)N[C@H](CN3CCN(c4cccc(O)c4)[C@@H](C)C3)C(C)C)cc2)c1O
Ke [1]: 93 nM | Ratio Ke (Homo sapiens [2]): 272 | Ke [3]: 0.34 nM | Ratio Ke (Homo sapiens [4]): 70 | Ke [5]: 23.8 nM | Activity [6]: inactive | Activity [7]: inactive
